Consider one compound from ChEMBL document CHEMBL5705905, “Pharmacological targeting of kinases MST1 and MST2 augments tissue repair and regeneration” (Sci Transl Med, 2016).

The term IC50 denotes the point on the concentration scale where inhibition reaches its midpoint.

Calls of active or inactive are those of the source. The rule behind the calls is not given here.

In data set [1] the target is Cyclin-dependent kinase-like 5 (Homo sapiens) (UniProt O76039). In words: Inhibition of CDKL5 (unknown origin) assessed as remaining activity at 1 uM by Kinome scan method relative to control. A digest of the protocol:
(§1)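 Active-site-dependent competition-binding profiling (KINOMEscan) at 1 μM against a 468-kinase panel; compound supplied from a 10 mM DMSO stock. Read-out is ctrl% = (test signal − positive control signal)/(negative control signal − positive control signal) × 100. DMSO is the negative control (100%) and a control compound the positive control (0%). Lower ctrl% means tighter binding.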

The subject of data set [2] is RAW264.7. Description: Inhibition of MST1/2 (unknown origin) in mouse RAW264.7 cells assessed as H2O2 stimulated MOB1 phosphorylation level at 1 to 3 uM by immunoblot analysis. The class given is cell-based. The settings on record: dose 1-3 µM. On the technique in general: In western blotting, separated proteins are transferred to a membrane and probed.
The target of data set [3] is Ephrin type-A receptor 5 (Homo sapiens) (UniProt P54756). Description: Inhibition of EPHA5 (unknown origin) assessed as remaining activity at 1 uM by Kinome scan method relative to control.
Data set [4] has as its target Dual specificity protein kinase CLK1 (Homo sapiens) (UniProt P49759). Description: Inhibition of CLK1 (unknown origin) assessed as remaining activity at 1 uM by Kinome scan method relative to control. An outline of the steps: as §1
For data set [5], the target named is STE20/SPS1-related proline-alanine-rich protein kinase (Homo sapiens) (UniProt Q9UEW8). Description: Inhibition of STK39 (unknown origin) assessed as remaining activity at 1 uM by Kinome scan method relative to control.
Data set [6] concerns the target Cyclin-dependent kinase 3 (Homo sapiens) (UniProt Q00526). In words: Inhibition of CDK3 (unknown origin) assessed as remaining activity at 1 uM by Kinome scan method relative to control. A digest of the protocol: as §1
For data set [7], the target named is T1, Serine/threonine-protein kinase 4 (Homo sapiens, UniProt Q13043).
T1 sequence (Q13043 whole entry): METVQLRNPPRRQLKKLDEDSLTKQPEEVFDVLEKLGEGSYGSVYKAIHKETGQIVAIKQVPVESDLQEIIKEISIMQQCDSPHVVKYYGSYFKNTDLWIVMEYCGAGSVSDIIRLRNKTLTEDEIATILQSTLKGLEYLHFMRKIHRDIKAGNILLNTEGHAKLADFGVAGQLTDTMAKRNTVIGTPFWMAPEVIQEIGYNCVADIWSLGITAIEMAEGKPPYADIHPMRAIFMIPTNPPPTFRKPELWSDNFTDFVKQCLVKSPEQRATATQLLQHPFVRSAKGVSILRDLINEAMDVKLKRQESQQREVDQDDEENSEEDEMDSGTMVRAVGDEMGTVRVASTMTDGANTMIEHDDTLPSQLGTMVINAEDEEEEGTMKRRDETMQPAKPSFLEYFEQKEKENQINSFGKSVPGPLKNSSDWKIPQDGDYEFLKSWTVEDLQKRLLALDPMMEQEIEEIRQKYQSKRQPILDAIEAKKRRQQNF
Description: Inhibition of Flag-tagged full-length MST1 (unknown origin) transfected in HEK293T cells assessed as MOB1a phosphorylation level incubated for 3 hrs by immunoblot analysis.

In data set [8] the target is Serine/threonine-protein kinase VRK2 (Homo sapiens) (UniProt Q86Y07). Description: Inhibition of VRK2 (unknown origin) assessed as remaining activity at 1 uM by Kinome scan method relative to control.
Data set [9] concerns Mus musculus. Description: In vivo inhibition of MST1/2 in wild-type Mst1fl/fl Mst2fl/fl mouse assessed as high number in nuclear YAP-positive cells at 1 mg/kg, ip administrated daily for 7 days by immunohistochemical staining. The format is functional, organism-based. Particulars: Liver, time 7.0 day.
For data set [10], the target named is T2, Serine/threonine-protein kinase 3 (Homo sapiens, UniProt Q13188).
T2 sequence (Q13188 whole entry): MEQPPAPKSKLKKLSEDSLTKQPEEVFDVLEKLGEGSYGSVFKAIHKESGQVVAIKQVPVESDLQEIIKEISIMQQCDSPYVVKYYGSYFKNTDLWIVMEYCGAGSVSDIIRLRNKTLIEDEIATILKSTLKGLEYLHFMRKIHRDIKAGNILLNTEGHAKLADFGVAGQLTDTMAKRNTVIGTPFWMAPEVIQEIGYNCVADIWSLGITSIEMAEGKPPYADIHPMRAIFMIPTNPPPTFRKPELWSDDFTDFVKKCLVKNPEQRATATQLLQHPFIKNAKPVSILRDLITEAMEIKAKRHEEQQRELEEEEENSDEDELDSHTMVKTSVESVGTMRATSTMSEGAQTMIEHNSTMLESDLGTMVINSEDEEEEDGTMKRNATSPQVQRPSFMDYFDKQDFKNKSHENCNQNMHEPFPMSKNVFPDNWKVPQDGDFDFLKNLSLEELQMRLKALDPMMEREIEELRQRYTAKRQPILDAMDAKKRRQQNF
Description: Inhibition of recombinant His-tagged full-length MST2 (unknown origin) expressing in Escherichia coli assessed as MOB1a phosphorylation level incubated for 30 min in the presence of 10 uM ATP by immunoblot analysis.

The target of data set [11] is Receptor tyrosine-protein kinase erbB-3 (Homo sapiens) (UniProt P21860). In words: Inhibition of ERBB3 (unknown origin) assessed as remaining activity at 1 uM by Kinome scan method relative to control.
Data set [12] relates to Receptor-type tyrosine-protein kinase FLT3 (Homo sapiens), P36888 [N841I]. In words: Inhibition of FLT3 N841I mutant (unknown origin) assessed as remaining activity at 1 uM by Kinome scan method relative to control.
Data set [13] deals with Mitogen-activated protein kinase kinase kinase 9 (Homo sapiens) (UniProt P80192). In words: Inhibition of MLK1 (unknown origin) assessed as remaining activity at 1 uM by Kinome scan method relative to control.
Data set [14] concerns the target Serine/threonine-protein kinase Sgk3 (Homo sapiens) (UniProt Q96BR1). Description: Inhibition of SGK3 (unknown origin) assessed as remaining activity at 1 uM by Kinome scan method relative to control.
The target in data set [15] is Mitogen-activated protein kinase 7 (Homo sapiens) (UniProt Q13164). In words: Inhibition of ERK5 (unknown origin) assessed as remaining activity at 1 uM by Kinome scan method relative to control.
Data set [16] in a line: Acute toxicity in wild-type mouse assessed as CK19-positive cells at 1 mg/kg,ip administrated daily for 2 months and after 2 weeks drug withdrawal by H and E staining based immunohistochemical analysis. Particulars: in vivo, 1460 h. The class given is organism-based. A digest of the protocol:
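Wild-type mice dosed 1 mg/kg i.p. daily for 2 months (vehicle 0.1% citric acid aqueous solution with 20% Kolliphor HS 15), or dosed and then withdrawn 2 weeks. Liver sections given H&E and IHC for CK19 and BrdU; positive cells counted, n = 3; means ± SD, Student's t test.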

The target in data set [17] is T1, Serine/threonine-protein kinase 4. Description: Inhibition of recombinant His-tagged full-length MST1 (unknown origin) expressing in Escherichia coli assessed as MOB1a phosphorylation level incubated for 30 min in the presence of 10 uM ATP by immunoblot analysis.
In data set [18] the target is Vascular endothelial growth factor receptor 1 (Homo sapiens) (UniProt P17948). In words: Inhibition of FLT1 (unknown origin) assessed as remaining activity at 1 uM by Kinome scan method relative to control.
The target in data set [19] is Epithelial discoidin domain-containing receptor 1 (Homo sapiens) (UniProt Q08345). In words: Inhibition of DDR1 (unknown origin) assessed as remaining activity at 1 uM by Kinome scan method relative to control.
Epithelial discoidin domain-containing receptor 1 (Homo sapiens), sequence (Q08345 whole entry, the tested form may be a part): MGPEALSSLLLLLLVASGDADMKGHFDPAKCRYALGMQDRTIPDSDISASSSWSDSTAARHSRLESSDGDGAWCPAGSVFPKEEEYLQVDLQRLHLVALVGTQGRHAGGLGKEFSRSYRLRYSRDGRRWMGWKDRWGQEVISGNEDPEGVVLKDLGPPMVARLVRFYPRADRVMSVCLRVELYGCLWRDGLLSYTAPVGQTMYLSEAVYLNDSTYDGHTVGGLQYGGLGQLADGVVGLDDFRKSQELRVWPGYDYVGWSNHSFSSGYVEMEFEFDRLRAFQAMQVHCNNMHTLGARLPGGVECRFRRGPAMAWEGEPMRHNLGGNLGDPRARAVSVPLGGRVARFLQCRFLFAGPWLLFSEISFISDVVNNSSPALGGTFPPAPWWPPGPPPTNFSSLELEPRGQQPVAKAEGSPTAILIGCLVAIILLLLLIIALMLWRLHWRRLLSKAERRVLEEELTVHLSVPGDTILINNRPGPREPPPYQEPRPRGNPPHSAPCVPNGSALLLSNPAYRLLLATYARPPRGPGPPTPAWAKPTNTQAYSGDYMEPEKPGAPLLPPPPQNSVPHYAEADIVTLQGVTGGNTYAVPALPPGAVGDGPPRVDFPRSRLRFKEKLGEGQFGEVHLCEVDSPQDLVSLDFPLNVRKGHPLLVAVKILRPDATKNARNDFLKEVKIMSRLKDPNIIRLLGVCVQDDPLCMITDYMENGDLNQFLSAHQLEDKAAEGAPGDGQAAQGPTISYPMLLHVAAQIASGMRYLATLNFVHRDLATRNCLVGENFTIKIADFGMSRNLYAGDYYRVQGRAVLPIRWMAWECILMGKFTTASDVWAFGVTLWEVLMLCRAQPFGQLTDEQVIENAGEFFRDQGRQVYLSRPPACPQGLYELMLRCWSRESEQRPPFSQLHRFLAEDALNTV

Cyclin-dependent kinase 3 (Homo sapiens), sequence (Q00526 whole entry, looked up): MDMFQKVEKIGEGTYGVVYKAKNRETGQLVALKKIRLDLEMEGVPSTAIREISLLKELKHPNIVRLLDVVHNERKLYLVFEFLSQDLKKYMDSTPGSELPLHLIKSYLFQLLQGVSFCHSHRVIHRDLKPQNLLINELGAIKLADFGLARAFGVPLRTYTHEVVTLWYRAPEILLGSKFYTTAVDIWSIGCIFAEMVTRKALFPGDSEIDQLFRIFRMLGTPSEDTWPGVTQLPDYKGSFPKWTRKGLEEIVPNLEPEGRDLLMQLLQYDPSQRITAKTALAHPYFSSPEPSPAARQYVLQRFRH
Mitogen-activated protein kinase kinase kinase 9 (Homo sapiens), sequence (P80192 whole entry, looked up): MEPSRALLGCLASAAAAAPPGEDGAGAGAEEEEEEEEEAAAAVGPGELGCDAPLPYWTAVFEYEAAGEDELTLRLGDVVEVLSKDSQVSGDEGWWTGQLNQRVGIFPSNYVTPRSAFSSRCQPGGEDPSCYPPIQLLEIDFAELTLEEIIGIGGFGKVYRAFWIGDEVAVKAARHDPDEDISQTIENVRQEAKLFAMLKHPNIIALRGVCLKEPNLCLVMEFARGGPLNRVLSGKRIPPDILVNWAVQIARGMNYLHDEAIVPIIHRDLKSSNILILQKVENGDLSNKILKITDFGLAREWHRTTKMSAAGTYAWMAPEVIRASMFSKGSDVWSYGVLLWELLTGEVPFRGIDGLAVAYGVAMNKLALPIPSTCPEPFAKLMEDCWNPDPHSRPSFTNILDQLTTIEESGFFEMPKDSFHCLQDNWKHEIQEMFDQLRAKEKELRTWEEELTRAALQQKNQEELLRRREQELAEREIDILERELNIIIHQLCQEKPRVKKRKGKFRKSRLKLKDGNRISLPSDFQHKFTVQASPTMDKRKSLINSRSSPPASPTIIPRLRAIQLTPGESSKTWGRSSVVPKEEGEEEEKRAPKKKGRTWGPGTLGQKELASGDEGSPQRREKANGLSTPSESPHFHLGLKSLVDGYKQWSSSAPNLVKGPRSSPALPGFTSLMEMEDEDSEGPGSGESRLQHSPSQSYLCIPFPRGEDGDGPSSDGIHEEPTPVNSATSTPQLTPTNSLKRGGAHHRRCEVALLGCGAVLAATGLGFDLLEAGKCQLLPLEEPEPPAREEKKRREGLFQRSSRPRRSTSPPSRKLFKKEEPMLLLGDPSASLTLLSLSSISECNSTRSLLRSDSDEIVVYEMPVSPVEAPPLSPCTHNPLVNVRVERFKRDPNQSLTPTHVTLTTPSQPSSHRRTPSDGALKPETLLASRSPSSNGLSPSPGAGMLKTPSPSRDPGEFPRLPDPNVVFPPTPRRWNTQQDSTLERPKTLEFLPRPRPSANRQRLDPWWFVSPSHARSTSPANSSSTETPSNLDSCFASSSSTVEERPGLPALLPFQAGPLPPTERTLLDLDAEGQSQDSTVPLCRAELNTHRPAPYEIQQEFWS
Cyclin-dependent kinase-like 5 (Homo sapiens), sequence (O76039 whole entry): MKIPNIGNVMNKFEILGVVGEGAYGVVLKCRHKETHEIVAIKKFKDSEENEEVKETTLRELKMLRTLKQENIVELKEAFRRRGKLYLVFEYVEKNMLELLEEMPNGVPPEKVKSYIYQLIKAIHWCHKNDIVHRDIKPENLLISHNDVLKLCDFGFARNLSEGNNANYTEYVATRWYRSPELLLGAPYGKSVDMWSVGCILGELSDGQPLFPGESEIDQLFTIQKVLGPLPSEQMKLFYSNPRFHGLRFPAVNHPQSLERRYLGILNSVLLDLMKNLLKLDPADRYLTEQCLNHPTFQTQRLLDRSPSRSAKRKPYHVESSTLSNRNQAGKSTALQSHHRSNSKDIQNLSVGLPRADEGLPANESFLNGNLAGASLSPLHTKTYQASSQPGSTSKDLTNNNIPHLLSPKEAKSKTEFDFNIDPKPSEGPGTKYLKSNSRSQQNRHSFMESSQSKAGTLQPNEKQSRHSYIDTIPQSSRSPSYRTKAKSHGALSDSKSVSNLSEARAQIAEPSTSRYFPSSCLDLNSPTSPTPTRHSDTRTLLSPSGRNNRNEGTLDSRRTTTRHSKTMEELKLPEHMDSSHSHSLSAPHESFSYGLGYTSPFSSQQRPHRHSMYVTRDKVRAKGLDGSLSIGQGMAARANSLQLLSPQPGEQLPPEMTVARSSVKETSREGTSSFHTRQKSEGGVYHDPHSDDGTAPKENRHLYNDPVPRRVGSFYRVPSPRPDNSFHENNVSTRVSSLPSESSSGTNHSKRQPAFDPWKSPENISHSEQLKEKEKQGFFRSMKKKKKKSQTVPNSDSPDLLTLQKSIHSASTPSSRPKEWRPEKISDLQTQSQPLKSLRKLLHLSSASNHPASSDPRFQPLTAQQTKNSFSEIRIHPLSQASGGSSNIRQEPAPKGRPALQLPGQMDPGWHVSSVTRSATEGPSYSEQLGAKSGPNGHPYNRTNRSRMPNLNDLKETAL
Dual specificity protein kinase CLK1 (Homo sapiens), sequence (P49759 whole entry, looked up): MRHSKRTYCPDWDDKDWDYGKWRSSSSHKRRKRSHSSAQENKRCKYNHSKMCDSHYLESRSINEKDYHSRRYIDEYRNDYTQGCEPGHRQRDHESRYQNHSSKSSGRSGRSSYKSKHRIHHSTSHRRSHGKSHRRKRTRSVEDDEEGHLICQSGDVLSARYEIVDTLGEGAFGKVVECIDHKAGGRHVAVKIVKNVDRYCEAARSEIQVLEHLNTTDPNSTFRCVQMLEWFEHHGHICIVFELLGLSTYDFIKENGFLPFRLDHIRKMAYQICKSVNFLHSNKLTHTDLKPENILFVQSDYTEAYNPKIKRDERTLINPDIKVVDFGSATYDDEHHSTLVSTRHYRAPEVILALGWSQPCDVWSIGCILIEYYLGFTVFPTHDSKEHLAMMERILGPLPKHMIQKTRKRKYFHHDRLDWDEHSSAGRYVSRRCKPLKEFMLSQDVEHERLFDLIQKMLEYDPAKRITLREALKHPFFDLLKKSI
Ephrin type-A receptor 5 (Homo sapiens), sequence (P54756 whole entry): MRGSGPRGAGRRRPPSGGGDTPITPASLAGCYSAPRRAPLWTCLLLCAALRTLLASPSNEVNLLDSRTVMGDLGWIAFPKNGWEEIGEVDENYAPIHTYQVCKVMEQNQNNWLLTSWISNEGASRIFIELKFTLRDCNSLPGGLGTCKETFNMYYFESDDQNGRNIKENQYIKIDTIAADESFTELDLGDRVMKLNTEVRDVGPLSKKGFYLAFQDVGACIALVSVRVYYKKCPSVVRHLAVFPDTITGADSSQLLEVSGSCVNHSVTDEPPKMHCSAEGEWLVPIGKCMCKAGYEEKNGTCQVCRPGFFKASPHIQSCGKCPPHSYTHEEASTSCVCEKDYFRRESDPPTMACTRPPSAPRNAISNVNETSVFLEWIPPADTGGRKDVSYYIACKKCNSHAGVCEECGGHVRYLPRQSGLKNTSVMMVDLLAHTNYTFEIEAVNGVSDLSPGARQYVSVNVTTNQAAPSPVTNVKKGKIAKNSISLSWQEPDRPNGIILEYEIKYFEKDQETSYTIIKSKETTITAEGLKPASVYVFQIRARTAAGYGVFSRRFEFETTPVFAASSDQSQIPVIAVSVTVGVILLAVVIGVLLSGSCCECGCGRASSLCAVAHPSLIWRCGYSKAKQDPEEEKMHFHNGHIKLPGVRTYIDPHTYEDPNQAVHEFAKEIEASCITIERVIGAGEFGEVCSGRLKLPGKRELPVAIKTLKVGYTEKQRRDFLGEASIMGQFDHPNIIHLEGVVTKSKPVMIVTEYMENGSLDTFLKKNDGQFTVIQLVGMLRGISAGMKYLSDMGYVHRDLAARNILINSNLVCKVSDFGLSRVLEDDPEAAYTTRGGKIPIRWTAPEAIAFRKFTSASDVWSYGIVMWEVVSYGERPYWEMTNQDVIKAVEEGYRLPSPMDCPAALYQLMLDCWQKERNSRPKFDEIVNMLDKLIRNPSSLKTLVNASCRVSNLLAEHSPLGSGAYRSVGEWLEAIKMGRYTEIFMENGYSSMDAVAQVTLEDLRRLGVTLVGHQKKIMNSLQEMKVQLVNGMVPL

As to `CN1C(=O)c2sccc2N(C)c2nc(Nc3ccc(S(N)(=O)=O)cc3)ncc21`, the Activity in data set [1] amounted to 85%; in data set [3] it was 100%; in data set [4], 72%; in [5], 86%; in data set [6], 100%; in [8] it was 85%. In addition, the Activity in [11] is 98%; in [12], 39%; in [13], 100%; in [14], 87%; in [15] it was 60%; in data set [16], “Non-Toxic”. The Activity in [18] was 84%; in data set [19], 63%. Also, the inhibition entry in [2] and in data set [9] was “Active” each time. For the same compound, the IC50 was determined as 0.0711 µM in data set [7], 0.034 µM in [10] and 0.164 µM in [17].
